Compounds with a hit are over-represented: about 3.5% of the library has one in this group of screens.
FLuc stim CS = FLuc activators, initial screening, artefact control for FLuc-dependent activation tests, biochemical, ATPlite luminescence; Luciferin 4-monooxygenase (Photinus pyralis), P08659; ATPlite luciferase biochemical, 10 min; 0 = ATP-free wells, 1 = DMSO control; activation factor at 10 µM; 200,000 tested, under 10 active;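 active = luciferase activation factor, scaled between plate controls, of at least 2 with compound at 10 µM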
Target sequence (P08659 whole entry, looked up): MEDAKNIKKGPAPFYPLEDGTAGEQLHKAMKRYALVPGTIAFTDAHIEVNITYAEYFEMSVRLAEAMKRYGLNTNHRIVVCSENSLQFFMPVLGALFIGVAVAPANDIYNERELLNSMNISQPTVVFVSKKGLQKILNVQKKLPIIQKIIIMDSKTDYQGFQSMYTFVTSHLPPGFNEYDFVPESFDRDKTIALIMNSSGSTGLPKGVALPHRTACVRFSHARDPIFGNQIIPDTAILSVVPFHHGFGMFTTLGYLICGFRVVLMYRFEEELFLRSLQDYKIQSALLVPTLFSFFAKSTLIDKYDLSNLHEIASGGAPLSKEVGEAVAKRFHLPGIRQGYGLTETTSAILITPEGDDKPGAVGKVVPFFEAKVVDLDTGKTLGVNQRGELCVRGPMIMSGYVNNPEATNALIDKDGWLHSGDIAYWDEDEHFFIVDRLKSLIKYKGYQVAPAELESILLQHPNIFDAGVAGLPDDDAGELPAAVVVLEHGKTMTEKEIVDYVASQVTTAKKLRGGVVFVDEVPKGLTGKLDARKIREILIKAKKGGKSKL
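Assay system: Luciferase/luciferin detection reagent, cell-free biochemical luciferase assay / Read-out: luciferase activation / Benchmarks: No-ATP low control, compound-free enzyme-plus-ATP high control / Medium: PBS buffer for ATP / Detection: luminescence measurement of luciferase light output / Schedule: 10 min at ambient temperature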
Pf gamet viab = late stage P. falciparum gametocyte viability inhibitors, primary screen, ATP luminescence, HTS; 0.065% of 150,000 active; P. falciparum stage V gametocytes, 24 h; AID 743093, 2013; inhibition, % at 10.9 µM;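 active = inhibition above the mean plus 3 SD of compounds within the control limits, set per campaign, cut at about 38% in these data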
APP 5'UTR act = activators of APP 5'UTR luciferase reporter, primary screen, SH-SY5Y cells; SH-SY5Y APP 5'UTR luciferase reporter, luminescence; zero percent = DMSO vehicle wells; activation, % at 2 µM; 1% of 190,000 active; AID 1276, 2008;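 active = activation above a set limit, based on mean plus 3 SD of controls, cut at about 140% in these data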
FLuc inh counter = firefly luciferase enzyme inhibitors, primary screen, artefact control for luciferase-based inhibitor screens, biochemical, luminescence, ATPLite; Luciferin 4-monooxygenase (Photinus pyralis), P08659; 10 min; 1.5% of 200,000 active; AID 1006, 2008; inhibition, % at 10 µM;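 active = inhibition above about 50% when tested at 10 µM, limit read from the data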
NF-kB expr up = activators of NF-kB expression in neurons, primary screen, cell-based, HTS. 1.6% of 190,000 active. human neuronal cells, NF-kB reporter expression; active compounds read high. fold change at 12.5 µM; in the data active = fold change above about 3.3
STAT1 activator = STAT1 signaling activators, primary screen, cell-based, HTS, luciferase reporter. NIH 3T3 STAT1-luciferase reporter, IFN-gamma, luminescence; 100% = IFN-gamma alone, no compound. activation (% of control), % at 5.5 µM. 2.6% of 200,000 active. AID 932, 2007;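 active = activation above the screen-wide mean activation plus 3 SD, cut at about 130% in these data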
Of the large screens only hits and unclear results are named; the others gave an inactive call.

CN(CCc1ccccn1)C(=O)CCC1CCCN(C(=O)c2n[nH]c3c2CCCC3)C1 (centres undefined)	none
Brc1ccccc1-n1nnc(-c2nccs2)n1	FLuc inh counter 51, NF-kB expr up 3.9, STAT1 activator 133
Cc1ccc(C)c(N=Nc2nc3ccccc3n2C)c1	APP 5'UTR act 161, FLuc inh counter 75, NF-kB expr up 3.9 (no result: Pf gamet viab)
c1cn(CC2(Cn3ccnc3)COC2)cn1	none
N/C(=N\OC(=O)COc1ccc2ccccc2c1Br)c1ccccn1	STAT1 activator 139 (no result: NF-kB expr up)
O=C(Nc1ccc(F)c(Cl)c1)c1ccc2c(c1)OCO2	none (no result: FLuc stim CS, APP 5'UTR act, FLuc inh counter, NF-kB expr up, STAT1 activator)
O=c1c(-c2ccc3c(c2)OCCO3)coc2cc(OC3OC(CO)C(O)C(O)C3O)ccc12 (centres undefined)	APP 5'UTR act 158.9 (no result: FLuc stim CS, FLuc inh counter, NF-kB expr up, STAT1 activator)
Cc1ccc2nsnc2c1NC(=O)c1ccc(-c2cc(Cl)ccc2Cl)o1	STAT1 activator 129 (no result: Pf gamet viab)
c1ccc(C[n+]2c(-c3ccccc3)csc2Nc2ccccc2)cc1	none
COc1cc(/C=N/N=C(N)N)ccc1OCc1ccccc1Cl	NF-kB expr up 4.3
COc1ccc(Nc2nnc(SCC3CCCO3)s2)cc1 (centres undefined)	none
O=[N+]([O-])c1cccc(/C=N/N=C\c2ccccc2)c1	none (no result: FLuc stim CS, APP 5'UTR act, FLuc inh counter, NF-kB expr up, STAT1 activator)
CCCC(=O)Nc1cccc(-c2nc3ccccc3c(=O)o2)c1	FLuc inh counter 54, NF-kB expr up 3.9 (no result: Pf gamet viab)
O=S(=O)(Nc1ccc(-c2nc3cccnc3s2)cc1)c1cccs1	none (no result: Pf gamet viab)
C/C(=C/c1ccccc1)C(=O)N1CCN(c2ccc(F)cc2)CC1	none (no result: FLuc stim CS, APP 5'UTR act, FLuc inh counter, NF-kB expr up, STAT1 activator)
O=C(O/N=C/c1ccc2c(c1)OCO2)c1ccc([N+](=O)[O-])cc1	none
C=C(C)c1cccc(C(C)(C)NC(=O)NC2CC(C)(C)NC(C)(C)C2)c1	none
CCOC(=O)C(=O)N=Nc1c(O)n(C)c2ccccc12	none
Cn1c(NC(=O)c2ccccc2NC(=O)C(C)(C)C)nc2ccccc21	none (no result: Pf gamet viab)
COc1ccc(C(=O)Nc2ccc3c(c2)OCCO3)cc1	APP 5'UTR act 156, FLuc inh counter 90, NF-kB expr up 6 (no result: Pf gamet viab)
CC(=O)Nc1ccccc1C(F)(F)F	none (no result: FLuc stim CS, APP 5'UTR act, FLuc inh counter, NF-kB expr up, STAT1 activator)
CCOc1ccc(NC(=O)c2ccco2)cc1	FLuc inh counter 76, NF-kB expr up 3.9
C[C@@H](NC(=O)c1nc[nH]c1C(=O)NCC(=O)OCc1ccccc1)c1ccccc1	none (no result: FLuc stim CS, APP 5'UTR act, FLuc inh counter, NF-kB expr up, STAT1 activator)
COc1ccc(CCN(C)C/C=C/c2ccccc2[N+](=O)[O-])cc1OC	none (no result: FLuc stim CS, APP 5'UTR act, FLuc inh counter, NF-kB expr up, STAT1 activator)
CN(C)/C=C/C(=O)c1cnc(-c2ccc(Cl)cc2)s1	FLuc inh counter 53.4, NF-kB expr up 3.87, STAT1 activator 133.4
N/C(=N\OC(=O)c1ccccc1Cl)c1ccccc1	APP 5'UTR act 166.1, FLuc inh counter 93.6, NF-kB expr up 7.68 (no result: Pf gamet viab)
Oc1ccc(-c2nc(-c3ccc(O)c(O)c3)cs2)cc1	NF-kB expr up 3.81
CCOc1ccc(NC(=O)Nc2ccccc2SC)cc1	FLuc inh counter 50
CS(=O)(=O)N1N=C(c2ccc(Br)cc2)CC1c1cccs1 (centres undefined)	none (no result: Pf gamet viab)
CCNC(=O)COC(=O)c1sccc1C	none
CC(=O)c1cc2c(C)c(C(=O)c3ccccc3)oc2cc1O	APP 5'UTR act 156, NF-kB expr up 4
Cc1ccccc1-c1nnc(SCC#N)o1	none
CC(=O)Nc1cc2c(cc1NC(=O)Cn1nnc(-c3ccc(C)o3)n1)OCCO2	none
Cc1cc(-c2nc3cccnc3s2)ccc1NS(=O)(=O)c1cccs1	STAT1 activator 145.6 (no result: Pf gamet viab)
Cn1c(=NC(=O)c2cccc([N+](=O)[O-])c2)sc2ccccc21	NF-kB expr up 4.25, STAT1 activator 170.1
CCN(c1ccccc1)S(=O)(=O)c1ccc(NC(=O)c2ccco2)cc1	none
Cn1c(=NC(=O)c2ccco2)sc2ccccc21	APP 5'UTR act 155.7, FLuc inh counter 86.0, NF-kB expr up 4.61
COc1ccccc1NC(=O)NCc1ccccc1F	none
COCC(=O)Nc1nnc(-c2ccc(C(C)(C)C)cc2)s1	APP 5'UTR act 142, FLuc inh counter 60, NF-kB expr up 8.4, STAT1 activator 136
Cc1ccc(C)c(C(=O)COC(=O)c2cccc(N3C(=O)c4c(C)nc5ccccc5c4C3=O)c2)c1	APP 5'UTR act 141, FLuc inh counter 60 (no result: Pf gamet viab)
CCCCn1nnc(NC(=O)c2cc3ccccc3o2)n1	STAT1 activator 135 (no result: Pf gamet viab)
COc1ccc(C(=O)O)c(OC)n1	none (no result: FLuc stim CS, APP 5'UTR act, FLuc inh counter, NF-kB expr up, STAT1 activator)
O=C(OCc1ccc(COC(=O)c2cccnc2Cl)cc1)c1cccnc1Cl	none
Nc1nc(-c2cccc(F)c2)cs1	NF-kB expr up 3.4
COc1c2c(cc3ccc(=O)oc13)CCO2	none (no result: FLuc stim CS, APP 5'UTR act, FLuc inh counter, NF-kB expr up, STAT1 activator)
O=C(Oc1ccc(-c2ccccc2)cc1)N1CCOCC1	STAT1 activator 137 (no result: Pf gamet viab)
S=C1NC(c2cccs2)=CC(c2ccc(Br)cc2)N1 (centres undefined)	NF-kB expr up 3.99
Cc1ccsc1/C=N/NC(=O)c1cc(-c2ccncc2)nc2ccccc12	none
COc1ccc(S(=O)(=O)n2ccc(-c3ccc(OCCN(C)c4ccccn4)cc3)n2)cc1	none (no result: Pf gamet viab)
Cc1ccc(O)c(-c2cc(-c3ccc(F)cc3)no2)c1	none (no result: FLuc stim CS, APP 5'UTR act, FLuc inh counter, NF-kB expr up, STAT1 activator)
O=c1/c(=C\c2cccnc2)sc2nc3ccccc3n12	FLuc inh counter 58 (no result: Pf gamet viab)
CCN(CCCNC(=O)CN(C)S(=O)(=O)c1cccc2nsnc12)c1ccccc1	none
CC(C)c1ccc(OCC(=O)N2CCCCCC2)c(Br)c1	STAT1 activator 137
COc1ccc(/C(N)=N/OC(=O)c2cccc([N+](=O)[O-])c2C)cc1OC	none (no result: Pf gamet viab)
CC(C)(C)c1ccc(-c2cc(C(=O)NNC(=O)Nc3ccccc3)c3ccccc3n2)cc1	FLuc inh counter 77 (no result: Pf gamet viab)
O=C(COC(=O)Cn1cnc2ccccc21)Nc1cc(S(=O)(=O)N2CCOCC2)ccc1Cl	none (no result: FLuc stim CS, APP 5'UTR act, FLuc inh counter, NF-kB expr up, STAT1 activator)
CNC(=O)c1ccc(-c2ccc(OC)cc2)s1	FLuc inh counter 61, NF-kB expr up 4.6, STAT1 activator 138
Cc1cccc(-c2cc3c(N=O)c4ccccc4c-3n[nH]2)c1	APP 5'UTR act 142.4, FLuc inh counter 63.0, NF-kB expr up 3.75
N/C(=N\OC(=O)c1ccco1)c1cccnc1	none
Cc1ccc(NC(=O)c2nc[nH]c2C(=O)N[C@@H](C)c2ccccc2)cc1	none
CC1Cc2cc(/C(O)=C3/C(=O)C(=O)N(CCCn4ccnc4)C3c3ccncc3)ccc2O1 (centres undefined)	none
Cc1ccccc1-c1cc(-c2ccccc2O)on1	APP 5'UTR act 197, NF-kB expr up 9.7
CN(C)c1ccc(-c2nc3ccccc3n2C)cc1	FLuc inh counter 96 (no result: Pf gamet viab)
O=[N+]([O-])c1cccnc1N/N=C/c1ccccc1O	STAT1 activator 130
Cc1cccc(/C=C\c2nc3ccccc3c(=O)[nH]2)c1	APP 5'UTR act 157.7, FLuc inh counter 72.8, STAT1 activator 144.0
CNc1oc(-c2ccc(Cl)cc2)nc1C#N	STAT1 activator 132 (no result: Pf gamet viab)
CCOc1ccc(CC(C(N)=O)C(N)=O)cc1CN(C)C	none

Bioassay records: PubChem, several laboratories
